Results from ChEMBL document CHEMBL4513216, “Probing the Open Global Health Chemical Diversity Library for Multistage-Active Starting Points for Next-Generation Antimalarials” (ACS Infect Dis, 2020).

Test: Toxicity liver stage against HepG2, at 10uM
Assay type: cell-based
Parameters: test concentration 10 uM, cell line HepG2-A16-CD81EGFP
Conditions: human, HepG2-A16-CD81EGFP cells; read-out: INHIBITION
How it was run: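 Uninfected HepG2-A16-CD81EGFP cells, 3 × 10^3 per well, 1536-well, plated on prespotted compound at 10 μM final, parasite-free screening media added to match infected plates; puromycin 10 μM positive, DMSO 0.5% negative; run in parallel with 48 h PbLuc assay at 37 °C, 5% CO2; viability by CellTiter-Glo luminescence, normalized to controls.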

| Compound | cytotoxicity at 10 µM |
| --- | --- |
| CCOC(=O)CNC(=O)NCc1cc(C)n(-c2ccc(OC)cc2)c1C | 8.27% |
| CC(=O)Nc1cccc2c1ccn2CC(=O)NC(C)C | -7.79% |
| CCC(=O)N1CCC2(COCc3c(C)nc(NCc4ccco4)nc32)C1 (stereo unspecified) | 1.75% |
| CC(C)NC(=O)N1CCC2(CCCO2)C1 (stereo unspecified) | 3.14% |
| Fc1cccc(CNCC2Cn3nncc3CO2)c1 (stereo unspecified) | 10.9% |
| CN(Cc1cccnc1)C1CC2(CCN(C(=O)c3cnccn3)CC2)C1 | -0.733% |
| CCN(c1ccc(C(=O)NCCCN2CCCCC2)cc1)S(=O)(=O)CC | 7.91% |
| O=C1CC(c2cccnc2)c2c(c(C(=O)O)cn2-c2ccccc2)N1 (stereo unspecified) | 9.92% |
| CCOC(=O)C1CCN(C(=O)Cn2ccc3cc(Br)ccc32)CC1 | -8.23% |
| COC(=O)CNC(=O)CSCc1nc(O)c2c(C)c(C)sc2n1 | 0.562% |
| CN(C)C(=O)CC1CC2(CCN(C(=O)N(C)C)CC2)Oc2ccccc21 (stereo unspecified) | -11.5% |
| Cc1nc(N2CCCC2)ncc1-c1cc(O)nc(N2CCOCC2)n1 | 10.4% |
| COc1ccc(C2=Nn3c(CCN)nnc3-c3ccccc3C2)cc1 | 4.92% |
| c1ccc2c(N3CCOCC3)cnnc2c1 | -6.06% |
| COc1ccccc1CNC(=O)C(C)n1cc2c(n1)c(C)nn2C (stereo unspecified) | 1.61% |
| Cc1ccccc1CNC(=O)Cn1ncc2c1c(C)nn2C | 9.71% |
| Cc1nn(C)c2cnn(Cc3ccc(C(=O)N4CCCCC4)o3)c12 | 11.3% |
| CCn1nc(C)c2ncnc(N(C)C)c21 | 3.18% |
| CCc1noc(C2CCCCN2C(=O)c2ccoc2C)n1 (stereo unspecified) | 12.5% |
| CO[C@H]1CN(C(=O)c2cccc(C)n2)CC[C@@]12CCCO2 | -6.6% |
| O=C(O)[C@H]1OCC(=O)N(Cc2cccc(Cl)c2)[C@@H]1c1ccccc1 | 7.35% |
| NC(=O)C1CN(C(=O)c2ccc(F)cc2)CCN1CCc1ccccc1 (stereo unspecified) | 2.77% |
| O=C(O)c1ccccc1-c1ccc(CN2CCOCC2)cn1 | -1.1% |

| Compound | cytotoxicity at 10 µM |
| --- | --- |
| O=C(O)c1ccccc1-c1cnc(Cn2c(=O)cc[nH]c2=O)s1 | 2.95% |
| CN(C)C(=O)CN1CCC2(CC1)C[C@@H](O)[C@H](c1ccccc1)NC2=O | -22.4% |
| Cc1cccc2nc(C(=O)N3CCCC[C@]4(C)NC(=O)CC[C@H]34)cn12 | -13.7% |
| CCc1nnc(Nc2cccc(C3CCN(C(=O)CN(C)C)CC3)n2)s1 | -39.1% |
| O=C(O)C1(Cc2cc(-c3ccccc3F)no2)CCOCC1 | -9.41% |
| COc1ccc(CN(Cc2cn(C)nc2C)CC2CCCO2)c(OC)c1 (stereo unspecified) | -7.3% |
| COc1ncc(C(=O)N2CCC(c3nc(C)n4ccsc34)CC2)cn1 | -17.4% |
| CNc1ccc(CC2CCCN(C(=O)c3c(C)noc3C)C2)nn1 (stereo unspecified) | -5% |
| Cn1cncc1CN1CC[C@](C)(O)[C@@H](Oc2cccc(F)c2)C1 | -8.49% |
| Cn1ccnc1CC1CCCN(C(=O)Cc2ccccc2)C1 (stereo unspecified) | -4.14% |
| COCCN1CCCC(c2nccnc2Nc2nc(C)cs2)C1 (stereo unspecified) | -7.16% |
| Cc1ccc(C(=O)N2CCCCC2CN(C)C)cc1 (stereo unspecified) | -9.98% |
| COCCn1c(C(=O)NCC(C)C(=O)O)cc2ccccc21 (stereo unspecified) | 2.64% |
| NC(=O)N1CCCC(C(=O)NCCOc2ccc3c(c2)OCO3)C1 (stereo unspecified) | -102% |
| Cc1cc(C(=O)Nc2ccc(-c3nnc(N(C)C)o3)cc2)oc1C | 0.11% |
| COC(=O)C1=NN2C(=NS(=O)(=O)c3ccccc32)N1 | -8.57% |
| CCc1nccn1C1CCCN(C(=O)c2ccc(C(N)=O)cn2)C1 (stereo unspecified) | 1.89% |
| CCOc1ccc(C(=O)N(C)Cc2nccn2CC(F)(F)F)cc1 | -0.296% |
| Cc1ccc(C(=O)N(C)Cc2csc(Br)c2)c(=O)[nH]1 | 15.3% |
| Cc1cc(N2CCC(N(C)C(=O)c3cccs3)CC2)nc(C)n1 | 6.74% |
| NC(=O)c1ccc(CN2CCCC(N3CCCCCC3)C2)cc1 (stereo unspecified) | -6.46% |
| N#Cc1cccnc1N1CCC(c2nc(C(F)(F)F)c[nH]2)CC1 | 2.74% |
| CN1CCN(S(C)(=O)=O)c2ccc(F)cc21 | -4.12% |

| Compound | cytotoxicity at 10 µM |
| --- | --- |
| O=C(C[S+]([O-])Cc1ccc(Cl)cc1Cl)N1CCc2sccc2C1 (stereo unspecified) | 2.13% |
| O=C(NCCC1CCN(CC(F)(F)F)CC1)C1COCCO1 (stereo unspecified) | 1.38% |
| O=C(C[S+]([O-])Cc1cccc(C(F)(F)F)c1)NC1CCCC1 (stereo unspecified) | 7.72% |
| CC(C)(O)CN1CCN(C(=O)COC2CCCCC2)CC1 | -2.77% |
| Cc1noc(CNC(=O)C(C)(C)NC(=O)OC(C)(C)C)n1 | 13.9% |
| Cc1cc(NCc2cccc(C#N)c2)ccc1C(=O)N(C)C | 7.06% |
| CS(=O)(=O)CCCN(CCCO)C1CCc2ccccc21 (stereo unspecified) | -10.4% |
| O=C(CN1CCCC(c2ccn[nH]2)C1)N1CCCc2ccccc21 (stereo unspecified) | -3.41% |
| Cc1cc(C(=O)Nc2ccc(N3CCCC3)cn2)ccc1-n1cncn1 | 19.8% |
| CC(C)(NS(C)(=O)=O)c1nc(-c2ccncc2)no1 | 12.9% |
| COc1ccc(CNCC2CC2)cc1F | -22% |
| CC(C)C(C(=O)N1CCN(c2ccncc2)CC1)n1cncn1 (stereo unspecified) | -9.35% |
| Cc1cc(C(=O)N2CCCC2c2nnc3n2CCCCC3)no1 (stereo unspecified) | -14% |
| CC(C)(C(=O)NCC(N)=O)c1ccccc1F | -5.33% |
| Cc1nsc(NC(=O)NC2(CN3CCCCC3)CCCCC2)n1 | 10.6% |
| CC[C@@]1(O)CCN(C(=O)CCNC(=O)c2ccc(F)cc2)C[C@H]1O | 0.0652% |
| CC(C)c1cc(NCC2(N3CCOCC3)CCCCC2)ncn1 | -12.8% |
| COCCc1noc(-c2cn(Cc3ccc(OC)cc3)nn2)n1 | 5.07% |
| CC(O)c1cn(CC2CCN(C(=O)CN3CCCC3=O)CC2)nn1 (stereo unspecified) | 2.31% |
| Cc1nonc1CN(C)Cc1c[nH]nc1-c1ccc(F)cc1F | 11.9% |
| CCc1ccc(CN2CCOC(Cc3cccc(F)c3)C2)nc1 (stereo unspecified) | -2.33% |
| CCn1c(C2CCCN(C(=O)c3ccc[nH]3)C2)nn(CCN(C)C)c1=O (stereo unspecified) | 2.67% |
| COc1cccc(C(=O)N2CCc3c(nc(N)[nH]c3=O)C2)c1C | 1.96% |

| Compound | cytotoxicity at 10 µM |
| --- | --- |
| O=C(c1c[nH]c(=O)[nH]c1=O)N1CCCC(c2nccn2CC2CCC2)C1 (stereo unspecified) | -3.67% |
| Cc1ccccc1C(C(=O)NCCn1cccc1)N(C)C (stereo unspecified) | 7.62% |
| CC(C)N1CCOC(CC(=O)N2CCCN(c3ccc(F)cc3)CC2)C1 (stereo unspecified) | -4.66% |
| CCn1ccnc1CN(C)Cc1nc(Cc2ccccc2F)no1 | 0.686% |
| CCc1ccc2nc(C)cc(C(=O)N[C@@H]3C[C@@H](CO)N(C)C3)c2c1 | 2.35% |
| Cc1nc(N2CCCC2)nc(N2CCC(O)(C(=O)O)CC2)c1C | -5.62% |
| Cc1cnc2c(C(=O)N(C)Cc3cc(C4CC4)[nH]n3)cnn2c1 | -5.71% |
| N#Cc1cccc(N2CCC(CO)(CCCc3ccccc3)CC2)n1 | -45.7% |
| CCn1c(C)nnc1SCCNc1cc(OC)ncn1 | 5.87% |
| CN(C)CCCC(=O)NC1CC(C)(C)Cc2nc(C(C)(C)C)ncc21 (stereo unspecified) | 15.2% |
| CC(C)N1CC(n2ccnc2-c2nccn2C)CC1=O (stereo unspecified) | -0.371% |
| CCC(NC1CCCC1)c1ccc(S(C)(=O)=O)cc1 (stereo unspecified) | -3.37% |
| O=C(O)[C@@H]1CN(Cc2ccc3nsnc3c2)C[C@H]1c1ccncc1 | 5.4% |
| O=C(CN1CCOC1=O)N(Cc1ccccc1)Cc1nccs1 | 0.84% |
| Cc1nc(CC(=O)N2CCC[C@H]2c2nc(C(C)C)no2)cs1 | -14.2% |
| Cc1occc1C(=O)N1CCC2(CCC(=O)N(CC(N)=O)C2)CC1 | -9.32% |
| Cc1nn(C)cc1-c1cc(C(F)F)n2nc(CCC(=O)O)nc2n1 | -5.44% |
| CCC(CC#N)n1ccc(C(F)(F)F)n1 (stereo unspecified) | -8.38% |
| CC(C)c1nccn1-c1cccc(C2CCCN2S(=O)(=O)N(C)C)n1 (stereo unspecified) | 4.26% |
| Cc1nc(C)n(C2CCCN(C(=O)c3ccc4[nH]nnc4c3)C2)n1 (stereo unspecified) | -13.9% |
| O=C(c1ccccc1N1CCOCC1)N1CCCC(n2ccnc2)C1 (stereo unspecified) | -10.7% |
| Cc1cc(NC(=O)NCC(O)c2ccc(F)c(F)c2)n(C)n1 (stereo unspecified) | -21.1% |
| COc1ccc(C)cc1CN(C)Cc1nc2c(cnn2C)c(=O)[nH]1 | -5.33% |

| Compound | cytotoxicity at 10 µM |
| --- | --- |
| O=C(CCc1cscn1)N1CCCC(n2ccnc2)C1 (stereo unspecified) | -3.03% |
| Cc1ccc(N2CCCC(NCC(=O)NCC3CC3)C2)nn1 (stereo unspecified) | -2.5% |
| COc1cccc(COCC(=O)N2CCCC(c3nncn3C)C2)c1 (stereo unspecified) | -6.36% |
| COc1ccccc1CC1CCCN(CC(N)=O)C1 (stereo unspecified) | 5.68% |
| CC(C(=O)NCc1ccc(-n2cncn2)nc1)n1ccnc1 (stereo unspecified) | 0.409% |
| CCc1nnsc1C(=O)N1CCCN(Cc2cnn(C)c2)CC1 | -2.26% |
| c1cnc2[nH]nc(C3CCN(Cc4ccsc4)CC3)c2c1 | -27.3% |
| CC(C)CN1CCCC2(CCN(c3ccccn3)C2)C1 (stereo unspecified) | -1.22% |
| CN1CC(=O)N(c2cnn(C)c2)CC12CCN(Cc1ccccc1)C2 (stereo unspecified) | -7.24% |
| Fc1ccc(CNCC2Cn3nncc3CO2)cc1 (stereo unspecified) | 7.31% |
| Cc1ccc(N2CCC3(CC2)CNC(=O)CO3)nn1 | 6.07% |
| CN(C)C(=O)CN1C(=O)CO[C@@H]2CN(c3ccccn3)C[C@H]21 | 12.3% |
| CN1CCNC(Cc2ccc(-c3ccncc3)cc2)C1=O (stereo unspecified) | -25.8% |
| COCCN1CCOCC12CCN(C(=O)c1ccoc1)CC2 | -84.6% |
| CN1CC(=O)N(c2cccc(F)c2)CC12CCN(CCO)C2 (stereo unspecified) | -82.1% |
| Cc1nnc(N2CC[C@H]3O[C@H](C(=O)NCc4ccccn4)CC[C@H]32)s1 | -66.4% |
| O=C(c1c[nH]cn1)N1CCC(F)(F)C2(CCN(c3cccc(F)c3)C2)C1 (stereo unspecified) | 9.58% |
| CN(C)S(=O)(=O)N1CC[C@]2(C[C@@H](Oc3cccnc3)CO2)C1 | -76.3% |
| COc1ccc(C2c3c(N)nc(SC)nc3N=C3CCCC(=O)C32)cc1 (stereo unspecified) | -18.7% |
